Reference: ChEMBL document CHEMBL1124517, “Nucleosides of azathioprine and thiamiprine as antiarthritics” (J Med Chem, 1989)

Columns and labels:
Rattus norvegicus [1] = species: Rattus norvegicus; experiment: Compound was tested for lethal dose at day 16 against rat; format: ADME, organism-based; details: in vivo
In short: (§1)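 Female Lewis rats (starting weight 190 ± 10 g) with adjuvant-induced arthritis. Compound was milled into rodent chow and given in the diet (mg/kg/day) from the day of adjuvant injection for 14 days. Weight change and deaths were scored on day 16. The highest nontoxic dose was the highest dose without significant weight loss. LD50 was the dietary dose killing 50% by day 16. Some values are approximate, from two dose levels.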

Rattus norvegicus [2] = species: Rattus norvegicus; experiment: Antiarthritic activity in rat determined by adjuvant arthritis assay in rat; format: functional
In short: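 Female Lewis rats, starting weight 190 ± 10 g, adjuvant-induced arthritis. Compound milled into rodent diet, dosed as mg/kg/day in diet from the day of adjuvant injection for 14 days. Arthritic score and weight change assessed on day 16. ED50 is the dose giving a 50% reduction in arthritic score relative to untreated animals.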

Rattus norvegicus [3] = species: Rattus norvegicus; experiment: Compound was tested for dose at which there was no significant weight loss in rat at day 16; format: functional; in short: as §1

SMILES | LD50 (Rattus norvegicus [1]) | ED50 (Rattus norvegicus [2]) | Highest nontoxic dose (Rattus norvegicus [3])
Cn1cnc([N+](=O)[O-])c1Sc1nc(N)nc2c1ncn2[C@H]1C[C@H](O)[C@@H](CO)O1 | 100 mg kg-1 (day in diet)-1 | 38 mg kg-1 (day in diet)-1 | 50 mg kg-1 (day in diet)-1
Sc1ncnc2nc[nH]c12 [MERCAPTOPURINE ANHYDROUS] | 25 mg kg-1 (day in diet)-1 | 20 mg kg-1 (day in diet)-1 | 20 mg kg-1 (day in diet)-1
Cn1cnc([N+](=O)[O-])c1Sc1ncnc2nc[nH]c12 [AZATHIOPRINE] | 150 mg kg-1 (day in diet)-1 | 21 mg kg-1 (day in diet)-1 | 48 mg kg-1 (day in diet)-1
Cn1cnc([N+](=O)[O-])c1Sc1nc(N)nc2[nH]cnc12 [THIAMIPRINE] | 60 mg kg-1 (day in diet)-1 | 19 mg kg-1 (day in diet)-1 | 30 mg kg-1 (day in diet)-1
Cn1cnc([N+](=O)[O-])c1Sc1ncnc2c1ncn2[C@H]1C[C@H](O)[C@@H](CO)O1 | > 270 mg kg-1 (day in diet)-1 | 64 mg kg-1 (day in diet)-1 | 100 mg kg-1 (day in diet)-1
Cn1cnc([N+](=O)[O-])c1Sc1ncnc2c1ncn2[C@@H]1O[C@H](CO)[C@@H](O)[C@H]1O | 200 mg kg-1 (day in diet)-1 | 68 mg kg-1 (day in diet)-1 | 180 mg kg-1 (day in diet)-1
Cn1cnc([N+](=O)[O-])c1Sc1nc(N)nc2c1ncn2[C@@H]1O[C@H](CO)[C@@H](O)[C@H]1O | 50 mg kg-1 (day in diet)-1 | 36 mg kg-1 (day in diet)-1 | 50 mg kg-1 (day in diet)-1
Nc1nc2nc[nH]c2c(=S)[nH]1 [THIOGUANINE] | 20 mg kg-1 (day in diet)-1 | 10 mg kg-1 (day in diet)-1 | 10 mg kg-1 (day in diet)-1
